ChEMBL document CHEMBL3588757, “Structure-based design, synthesis and biological testing of piperazine-linked bis-epipodophyllotoxin etoposide analogs” (Bioorg Med Chem, 2015)

Legend:
MOLT-4 = experiment: Cytotoxicity against human MOLT4 cells assessed as cell growth at 0.5 uM by SRB assay; format: functional; settings: read-out: Activity
SNB-75 = experiment: Cytotoxicity against human SNB75 cells assessed as cell growth at 0.5 uM by SRB assay; format: functional; settings: read-out: Activity
A498 [1] = experiment: Cytotoxicity against human A498 cells by SRB assay; format: functional
MDA-MB-468 = experiment: Cytotoxicity against human MDA-MB-468 cells assessed as cell growth at 0.5 uM by SRB assay; format: functional; settings: read-out: Activity
CAKI-1 [2] = experiment: Cytotoxicity against human Caki1 cells assessed as cell growth at 50 uM by SRB assay; format: functional; settings: read-out: Activity
SN12C = experiment: Cytotoxicity against human SN12C cells assessed as cell growth at 5 uM by SRB assay; format: functional; settings: read-out: Activity
OVCAR-5 [3] = experiment: Cytotoxicity against human OVCAR5 cells assessed as cell growth at 0.5 uM by SRB assay; format: functional; settings: read-out: Activity
COLO 205 = experiment: Cytotoxicity against human COLO205 cells assessed as cell growth at 0.5 uM by SRB assay; format: functional; settings: read-out: Activity
CAKI-1 [4] = experiment: Cytotoxicity against human Caki1 cells by SRB assay; format: functional
ACHN [5] = experiment: Cytotoxicity against human ACHN cells assessed as cell growth at 0.5 uM by SRB assay; format: functional; settings: read-out: Activity
NCI-H322M = experiment: Cytotoxicity against human NCI-H322M cells assessed as cell growth at 0.005 uM by SRB assay; format: functional; settings: read-out: Activity
T47D = experiment: Cytotoxicity against human T47D cells assessed as cell growth at 5 uM by SRB assay; format: functional; settings: read-out: Activity
SF-268 [6] = experiment: Cytotoxicity against human SF268 cells assessed as cell growth at 0.05 uM by SRB assay; format: functional; settings: read-out: Activity
NCI-H522 [7] = experiment: Cytotoxicity against human NCI-H522 cells by SRB assay; format: functional
In short: (§1)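 NCI-60 panel screen; 5-dose testing giving GI50 per cell line, plus a single 10 µM one-dose test. Method details not given beyond the NCI screen.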

RXF 393 = experiment: Cytotoxicity against human RXF393 cells assessed as cell growth at 0.05 uM by SRB assay; format: functional; settings: read-out: Activity
OVCAR-5 [8] = experiment: Cytotoxicity against human OVCAR5 cells assessed as cell growth at 0.05 uM by SRB assay; format: functional; settings: read-out: Activity
SK-MEL-28 = experiment: Cytotoxicity against human SK-MEL-28 cells assessed as cell growth at 0.05 uM by SRB assay; format: functional; settings: read-out: Activity
BT-549 [9] = experiment: Cytotoxicity against human BT549 cells assessed as cell growth at 5 uM by SRB assay; format: functional; settings: read-out: Activity
HCC 2998 = experiment: Cytotoxicity against human HCC2998 cells assessed as cell growth at 5 uM by SRB assay; format: functional; settings: read-out: Activity
In short: (§2)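 Measured in the NCI-60 human tumour cell line panel using five-dose testing. Growth was recorded at each dose for each cell line, and a GI50 was derived for each line.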

MDA-MB-435 = experiment: Cytotoxicity against human MDA-MB-435 cells assessed as cell growth at 5 uM by SRB assay; format: functional; settings: read-out: Activity
TK-10 = experiment: Cytotoxicity against human TK10 cells assessed as cell growth at 0.05 uM by SRB assay; format: functional; settings: read-out: Activity
[10] = Cytotoxicity against human NCI-ADR-RES cells assessed as cell growth at 0.5 uM by SRB assay; format: functional; settings: read-out: Activity
NCI-H522 [11] = experiment: Cytotoxicity against human NCI-H522 cells assessed as cell growth at 0.05 uM by SRB assay; format: functional; settings: read-out: Activity
ACHN [12] = experiment: Cytotoxicity against human ACHN cells assessed as cell growth at 0.005 uM by SRB assay; format: functional; settings: read-out: Activity
U-251 = experiment: Cytotoxicity against human U251 cells assessed as cell growth at 50 uM by SRB assay; format: functional; settings: read-out: Activity
RPMI-8226 = experiment: Cytotoxicity against human RPMI8226 cells assessed as cell growth at 50 uM by SRB assay; format: functional; settings: read-out: Activity
UACC-62 = experiment: Cytotoxicity against human UACC62 cells by SRB assay; format: functional; in short: as §1
SK-MEL-2 = experiment: Cytotoxicity against human SK-MEL-2 cells assessed as cell growth at 0.05 uM by SRB assay; format: functional; settings: read-out: Activity
A498 [13] = experiment: Cytotoxicity against human A498 cells assessed as cell growth at 0.05 uM by SRB assay; format: functional; settings: read-out: Activity
OVCAR-3 = experiment: Cytotoxicity against human OVCAR3 cells assessed as cell growth at 50 uM by SRB assay; format: functional; settings: read-out: Activity
SF-268 [14] = experiment: Cytotoxicity against human SF268 cells assessed as cell growth at 5 uM by SRB assay; format: functional; settings: read-out: Activity
SW-620 = experiment: Cytotoxicity against human SW620 cells assessed as cell growth at 50 uM by SRB assay; format: functional; settings: read-out: Activity
ACHN [15] = experiment: Cytotoxicity against human ACHN cells assessed as cell growth at 50 uM by SRB assay; format: functional; settings: read-out: Activity
SR = experiment: Cytotoxicity against human SR cells assessed as cell growth at 0.05 uM by SRB assay; format: functional; settings: read-out: Activity
HCT-116 = experiment: Cytotoxicity against human HCT116 cells assessed as cell growth at 5 uM by SRB assay; format: functional; settings: read-out: Activity; in short: as §2
[16] = Cytotoxicity against human Hs578T cells assessed as cell growth at 0.005 uM by SRB assay; format: functional; settings: Hs-578T, read-out: Activity; in short: as §2
KM12 = experiment: Cytotoxicity against human KM12 cells assessed as cell growth at 0.005 uM by SRB assay; format: functional; settings: read-out: Activity
OVCAR-5 [17] = experiment: Cytotoxicity against human OVCAR5 cells by SRB assay; format: functional; in short: as §1
786-0 = experiment: Cytotoxicity against human 786-0 cells assessed as cell growth at 0.05 uM by SRB assay; format: functional; settings: read-out: Activity
[18] = Cytotoxicity against etoposide-resistant human K/VP.5 cells assessed as cell growth inhibition after 72 hrs by MTS assay; format: functional, cell-based; settings: K/VP.5, 72 h
In short: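 K/VP.5 cells are a K562-derived subline, 26-fold etoposide-resistant, with decreased topoisomerase IIα mRNA and protein. Cells were grown in suspension in αMEM with 10% fetal calf serum. Drugs were given from DMSO stocks, with final DMSO typically 0.4% or less. Read-out was MTS absorbance after 72 h. Typically nine concentrations were run in duplicate on two days. IC50 came from a four-parameter logistic fit.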

BT-549 [19] = experiment: Cytotoxicity against human BT549 cells assessed as cell growth at 0.005 uM by SRB assay; format: functional; settings: read-out: Activity
[20] = read-out: LC50 (the source's name)
[21] = read-out: pLC50 (the source's name) (converted)

SMILES: COc1cc([C@@H]2c3cc4c(cc3[C@@H](NC(=O)CN3CCN(CCCCCCCCCCN5CCN(CC(=O)N[C@@H]6c7cc8c(cc7[C@@H](c7cc(OC)c(O)c(OC)c7)[C@H]7C(=O)OC[C@@H]76)OCO8)CC5)CC3)[C@H]3COC(=O)[C@H]23)OCO4)cc(OC)c1O
- growth at 0.5 µM (MOLT-4): 37%
- growth at 0.5 µM (SNB-75): 34%
- CC50 (A498 [1]; [20]): 14.6 µM
- GI50 (A498 [1]; read-out: pGI50 (converted)): 0.513 µM
- CC50 (A498 [1]; [21]): 14.8 µM
- TGI (A498 [1]; read-out: pTGI (converted)): 3.55 µM
- growth at 0.5 µM (MDA-MB-468): 73%
- growth at 50 µM (CAKI-1 [2]): -97%
- growth at 5 µM (SN12C): 3%
- growth at 0.5 µM (OVCAR-5 [3]): 63%
- growth at 0.5 µM (COLO 205): 72%
- GI50 (CAKI-1 [4]; read-out: GI50): 1.93 µM
- CC50 (CAKI-1 [4]; [20]): 21 µM
- TGI (CAKI-1 [4]; read-out: TGI): 8.37 µM
- GI50 (CAKI-1 [4]; read-out: pGI50 (converted)): 1.95 µM
- CC50 (CAKI-1 [4]; [21]): 20.9 µM
- TGI (CAKI-1 [4]; read-out: pTGI (converted)): 8.32 µM
- growth at 0.5 µM (ACHN [5]): 41%
- growth at 0.005 µM (NCI-H322M): 96%
- growth at 5 µM (T47D): 16%
- growth at 0.05 µM (SF-268 [6]): 77%
- GI50 (NCI-H522 [7]; read-out: GI50): 0.032 µM
- CC50 (NCI-H522 [7]; [20]): 4.38 µM
- TGI (NCI-H522 [7]; read-out: TGI): 0.797 µM
- GI50 (NCI-H522 [7]; read-out: pGI50 (converted)): 0.0324 µM
- CC50 (NCI-H522 [7]; [21]): 4.37 µM
- TGI (NCI-H522 [7]; read-out: pTGI (converted)): 0.794 µM
- growth at 0.05 µM (RXF 393): 84%
- growth at 0.05 µM (OVCAR-5 [8]): 83%
- growth at 0.05 µM (SK-MEL-28): 100%
- growth at 5 µM (BT-549 [9]): -66%
- growth at 5 µM (HCC 2998): 29%
- growth at 5 µM (MDA-MB-435): -60%
- growth at 0.05 µM (TK-10): 91%
- growth at 0.5 µM [10]: 101%
- growth at 0.05 µM (NCI-H522 [11]): 39%
- growth at 0.005 µM (ACHN [12]): 100%
- growth at 50 µM (U-251): -79%
- growth at 50 µM (RPMI-8226): -13%
- GI50 (UACC-62; read-out: GI50): 7.23 µM
- CC50 (UACC-62; [20]): > 50 µM
- TGI (UACC-62; read-out: TGI): 24.1 µM
- GI50 (UACC-62; read-out: pGI50 (converted)): 7.24 µM
- CC50 (UACC-62; [21]): > 50.1 µM
- TGI (UACC-62; read-out: pTGI (converted)): 24 µM
- growth at 0.05 µM (SK-MEL-2): 89%
- growth at 0.05 µM (A498 [13]): 72%
- growth at 50 µM (OVCAR-3): -50%
- growth at 5 µM (SF-268 [14]): -34%
- growth at 50 µM (SW-620): -89%
- growth at 50 µM (ACHN [15]): -87%
- growth at 0.05 µM (SR): 85%
- growth at 5 µM (HCT-116): -15%
- growth at 0.005 µM [16]: 94%
- growth at 0.005 µM (KM12): 97%
- GI50 (OVCAR-5 [17]; read-out: GI50): 0.83 µM
- CC50 (OVCAR-5 [17]; [20]): 19.5 µM
- TGI (OVCAR-5 [17]; read-out: TGI): 5.65 µM
- GI50 (OVCAR-5 [17]; read-out: pGI50 (converted)): 0.832 µM
- CC50 (OVCAR-5 [17]; [21]): 19.5 µM
- TGI (OVCAR-5 [17]; read-out: pTGI (converted)): 5.62 µM
- growth at 0.05 µM (786-0): 89%
- IC50 [18]: 0.114 µM
- growth at 0.005 µM (BT-549 [19]): 94%
